According to ChEMBL document CHEMBL4831482 (Eur J Med Chem, 2021):
Active and inactive are the calls of the source. No cut-off for these calls is given here. Where a SMILES comes first, the peptide text is derived from it. The star is where a group is joined. Boc = CC(C)(C)OC(=O)*

What was measured:
[1] = system: Cryptococcus neoformans; experiment: Antifungal activity against Cryptococcus neoformans ATCC 90113 assessed as inhibition of fungal growth by CLSI method; assay type: functional, organism-based
[2] = system: Candida albicans; experiment: Antifungal activity against Candida albicans ATCC 10231 assessed as inhibition of fungal growth by CLSI method; assay type: functional, organism-based
[3] = system: Aspergillus fumigatus; experiment: Antifungal activity against Aspergillus fumigatus ATCC 1022 assessed as inhibition of fungal growth by CLSI method; assay type: functional, organism-based
[4] = system: Klebsiella pneumoniae; experiment: Antibacterial activity against Klebsiella pneumoniae ATCC BAA1705 assessed as inhibition of bacterial growth by CLSI method; assay type: functional, organism-based
[5] = system: Vero; experiment: Cytotoxicity against African green monkey Vero cells assessed as reduction in cell viability incubated for 48 hrs by Neutral red assay; assay type: cell-based; settings: chlorocebus sabaeus
Summary of the method: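 VERO monkey kidney cells seeded at 25,000 cells/well and incubated 24 h to confluency. Peptide added, then a further 48 h incubation. Viability read by neutral red uptake.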

[6] = Aggregation property of the compound in PBS assessed as particle size at pH 7.4 measured after 4 hrs by dynamic light scattering analysis (reference value: 802 nm); assay type: physicochemical; settings: buffer, pH 7.4, 4 h
[7] = Aggregation property of the compound in PBS assessed as polydispersity index at pH 7.4 by dynamic light scattering analysis (reference value: 0.383); assay type: physicochemical; settings: buffer
[8] = system: Cell membrane; experiment: Induction of membrane permeabilization and disruption in Cryptococcus neoformans ATCC350 assessed as increase in green fluorescence intensity using FITC-labeled compound at MIC measured after 1 hr by confocal laser scanning microscopic analysis; assay type: subcellular
[9] = system: Cryptococcus neoformans; experiment: Potency index, ratio of Amphotericin B IC50 to test compound IC50 for antifungal activity against Cryptococcus neoformans ATCC 90113 assessed as inhibition of fungal growth by CLSI method; assay type: functional
[10] = system: Staphylococcus aureus; experiment: Antibacterial activity against methicillin-resistant Staphylococcus aureus ATCC 33591 assessed as inhibition of bacterial growth by CLSI method; assay type: functional, organism-based
[11] = system: Enterococcus; experiment: Antibacterial activity against vancomycin resistant Enterococcus ATCC MP-1 assessed as inhibition of bacterial growth by CLSI method; assay type: functional, organism-based
[12] = system: Escherichia coli; experiment: Antibacterial activity against Escherichia coli ATCC 35218 assessed as inhibition of bacterial growth by CLSI method; assay type: functional, organism-based
[13] = system: Pseudomonas aeruginosa; experiment: Antibacterial activity against Pseudomonas aeruginosa ATCC 27853 assessed as inhibition of bacterial growth by CLSI method; assay type: functional, organism-based
[14] = system: Cryptococcus neoformans; experiment: Potency index, ratio of Amphotericin B MIC to test compound MIC for antifungal activity against Cryptococcus neoformans ATCC 90113 assessed as inhibition of fungal growth by CLSI method; assay type: functional
[15] = system: Lipid bilayer; experiment: Binding affinity to bacterial membrane mimic EPYC/EPYG (7:3) small unilamellar vesicle assessed as Stern-Volmer quenching constant by tryptophan quenching analysis
[16] = system: Lipid bilayer; experiment: Binding affinity to mammalian membrane mimic EPYC/cholesterol (10:1) small unilamellar vesicle assessed as Stern-Volmer quenching constant by tryptophan quenching analysis
[17] = Aggregation property of the compound in PBS assessed as particle size at pH 7.4 measured after 4 hrs by dynamic light scattering analysis (reference value: 2073 nm); assay type: physicochemical; settings: buffer, pH 7.4, 4 h
[18] = Aggregation property of the compound in PBS assessed as polydispersity index at pH 7.4 by dynamic light scattering analysis (reference value: 0.333); assay type: physicochemical; settings: buffer
[19] = system: Cell wall; experiment: Disruption of Cell wall in Cryptococcus neoformans ATCC350 by HR-TEM analysis; assay type: subcellular
[20] = system: Cell membrane; experiment: Disruption of Plasma membrane in Cryptococcus neoformans ATCC350 by HR-TEM analysis; assay type: cell membranes
[21] = system: Cryptococcus neoformans; experiment: Disruption of capsule in Cryptococcus neoformans ATCC350 by HR-TEM analysis
[22] = system: Cell membrane; experiment: Induction of membrane permeabilization in Cryptococcus neoformans ATCC350 assessed as increase in red fluorescence intensity at MIC measured after 1 hr by propidium iodide staining based confocal laser scanning microscopic analysis; assay type: subcellular
Summary of the method: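 Cells centrifuged, resuspended in PBS pH 7.4 and stained with propidium iodide. Confocal imaging at >560 nm, with untreated cells as control.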

[23] = system: Cryptococcus neoformans; experiment: Induction of DNA damage in Cryptococcus neoformans ATCC350 assessed as nuclear and chromatin fragmentation by measuring reduction in blue fluorescence intensity at MIC measured after 1 hr by DAPI staining based confocal laser scanning microscopic analysis; assay type: functional, organism-based
Summary of the method: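 Cells centrifuged, resuspended in PBS and stained with DAPI (3.01 µM, 10 min). Confocal imaging at Ex/Em 350/470 nm, with untreated cells as control.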

[24] = system: Cell membrane; experiment: Induction of pore formation in Cryptococcus neoformans ATCC350 assessed as membrane permeabilization by measuring release of intracellular material at MIC by scanning electron microscopy; assay type: subcellular

| Compound | IC50 [1] | Activity [2] | Activity [3] | Activity [4] | Activity [5] | Activity [8] | MIC [1] | IC50 [10] | MIC [10] | IC50 [11] | MIC [11] | IC50 [12] | IC50 [13] | also measured |
| --- | --- | --- | --- | --- | --- | --- | --- | --- | --- | --- | --- | --- | --- | --- |
| COC(=O)[C@H](CCCNC(=N)N)NC(=O)[C@H](Cc1c[nH]c2ccccc12)NC(=O)[C@H](Cc1c[nH]cn1)NC(=O)OC(C)(C)C (Boc-His-Trp-Arg-OMe) | > 20 µg/mL | inactive | inactive | inactive | > 10 µg/mL | inactive |  |  |  |  |  |  |  | Activity [6]: 108 nm; Activity [7]: 0.922 |
| CCCCc1ccc(-c2nc(C[C@H](N)C(=O)N[C@@H](Cc3c[nH]c4ccccc34)C(=O)N[C@@H](CCCNC(=N)N)C(=O)OC)c[nH]2)cc1.Cl.Cl | 0.37 µg/mL | inactive | inactive | inactive | > 10 µg/mL | Active | 0.63 µg/mL | 8.74 µg/mL | 10 µg/mL | 15.4 µg/mL | 20 µg/mL | 15.6 µg/mL | > 20 µg/mL | Ratio IC50 [9]: 2; MIC [12]: > 20 µg/mL; Ratio [14]: 2; KSV [15]: 6.68; KSV [16]: 146; Activity [17]: 2792 nm; Activity [18]: 0.584; Activity [19]: Active; Activity [20]: Active; Activity [21]: Active; Activity [22]: Active; Activity [23]: Active; Activity [24]: Active |
| CCc1ccc(-c2nc(C[C@H](N)C(=O)N[C@@H](Cc3c[nH]c4ccccc34)C(=O)N[C@@H](CCCNC(=N)N)C(=O)NCc3ccccc3)c[nH]2)cc1.Cl.Cl | 2.26 µg/mL | inactive | inactive | inactive | > 10 µg/mL |  | 10 µg/mL | 18.4 µg/mL | 20 µg/mL | 13.5 µg/mL | 20 µg/mL | > 20 µg/mL | > 20 µg/mL |  |
